We go through 1 compound from PMC12541585 (Acta Pharmaceutica Sinica. B, 2025).

The assay deals with MDA-MB-231 xenograft. Kind of assay: MDA-MB-231 xenograft model. In kind it is in vivo, BALB/c nude mice. To be noted: immunohistochemical staining of MDA-MB-231 tumors, vs control group. The method, boiled down:
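Female nude mice received 5×10^6 MDA-MB-231 cells in 100 μL Matrigel/PBS (1:1) subcutaneously into the right flank. At ≥80 mm³, mice were randomised into five groups, each dosed intraperitoneally every three days: test compound at 0.1, 0.5 or 1 mg/kg, paclitaxel 4 mg/kg, or PBS. Excised tumour sections were stained with anti-CXCR4 (1:100, 4 °C overnight), then HRP secondary (30 min) and DAB.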

As to `CC(=O)O[C@H]1C(=O)[C@@]2(C)[C@H]([C@H](OC(=O)c3ccccc3)[C@]3(O)C[C@H](OC(=O)[C@H](O)[C@@H](NC(=O)c4ccccc4)c4ccccc4)C(C)=C1C3(C)C)[C@]1(OC(C)=O)CO[C@@H]1C[C@@H]2O` [PTX, Paclitaxel], the “proportion of CXCR4-positive cells in tumor tissue” value is given as “little effect”.
